ChEMBL document CHEMBL3860061, “A Novel Parkinson's Disease Drug Candidate with Potent Anti-neuroinflammatory Effects through the Src Signaling Pathway” (J Med Chem, 2016)
The source made the active and inactive calls.

Tests used:
[1] = molecular target: Proto-oncogene tyrosine-protein kinase Src (Rattus norvegicus) (UniProt Q9WUD9); test: Inhibition of Src in Sprague-Dawley rat primary mixed mesecephalic neuron/glial cells assessed as suppression of LPS-induced TNFalpha expression at 10 uM preincubated for 1 hr followed by LPS challenge measured after 5 hrs by ELISA
Sequence of Proto-oncogene tyrosine-protein kinase Src (Rattus norvegicus) (Q9WUD9 2-536 limits assumed): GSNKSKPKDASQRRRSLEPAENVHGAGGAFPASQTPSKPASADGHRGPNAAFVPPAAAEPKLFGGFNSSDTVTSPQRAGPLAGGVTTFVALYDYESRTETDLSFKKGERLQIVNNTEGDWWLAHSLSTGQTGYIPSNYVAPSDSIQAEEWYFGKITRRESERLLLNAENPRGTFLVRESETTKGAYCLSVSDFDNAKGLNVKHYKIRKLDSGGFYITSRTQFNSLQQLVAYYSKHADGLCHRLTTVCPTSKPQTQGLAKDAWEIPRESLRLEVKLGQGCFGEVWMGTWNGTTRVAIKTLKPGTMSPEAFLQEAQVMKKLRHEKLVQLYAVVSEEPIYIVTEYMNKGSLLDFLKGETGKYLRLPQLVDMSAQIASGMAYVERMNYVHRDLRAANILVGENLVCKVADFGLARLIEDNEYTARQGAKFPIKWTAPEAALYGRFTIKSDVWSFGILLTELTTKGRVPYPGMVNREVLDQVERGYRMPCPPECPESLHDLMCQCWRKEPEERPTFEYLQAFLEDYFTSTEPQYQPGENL
Method in brief: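 Mixed mesencephalic neuron/glia cultures from E14 Sprague-Dawley rats, used at 7 days. Agent at 10 µM added 1 h before LPS 100 ng/mL; IL-1β and TNF-α in medium measured by ELISA after 5 h, n = 6.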

[2] = molecular target: Proto-oncogene tyrosine-protein kinase Src (Rattus norvegicus) (UniProt Q9WUD9); test: Inhibition of SRC in Sprague-Dawley rat primary mixed mesecephalic neuron/glial cells assessed as protection against LPS-induced dopaminergic neuro-toxicity by measuring TH expression at 10 uM preincubated for 1 hr followed by LPS challenge measured after 7 days by Western blot analysis
Method in brief: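 Mixed mesencephalic neuron/glia cultures from E14 Sprague-Dawley rats, used at 7 days. Agent at 10 µM added 1 h before LPS 100 ng/mL; TH measured by Western blot after 7 days, n = 4.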

[3] = test system: Mus musculus; test: Antineuro-inflammatrory activity in MPTP-induced subacute C57/BL mouse Parkinson's disease model assessed as decrease in IL-1beta levels in midbrain at 10 to 20 mg/kg […] dosed 30 mins prior to each MPTP injection for 5 days and administered continuously for 7 days post last MPTP dose measured on day 12 post last dose by ELISA; format: functional, organism-based
Method in brief: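 Male C57/BL mice (22–25 g) received MPTP hydrochloride 30 mg/kg i.p. daily for 5 days. Test agent (5, 10, 20 mg/kg) or L-DOPA 20 mg/kg, suspended in 0.5% CMC-Na, given 30 min before each MPTP injection, then continued for 7 more days. On day 12 the midbrain was homogenised in non-denaturing lysis buffer with protease inhibitor and IL-1β or TNF-α measured by ELISA, n = 6, mean ± SD.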

[4] = test system: Mus musculus; test: Neuroprotective activity in MPTP/probenecid-induced chronic C57/BL mouse Parkinson's disease model assessed as improvement in motor behavior at 5 to 20 mg/kg dosed once daily for 7 weeks post 10 doses of MPTP/probenecid for 5 weeks measured after last MPTP/probenecid dose by pole test; format: functional, organism-based
Method in brief: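 Chronic MPTP/probenecid model (10 doses over 5 weeks), then agent (5–20 mg/kg) or L-DOPA 20 mg/kg daily for 7 weeks. Rotarod at 14 rpm, up to 120 s, fall latency from three trials 1 h apart. Pole test: gauze-wrapped 50 cm pole, descent scored 1–5, two trials 1 h apart after pre-training. n = 15.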

[5] = test system: Mus musculus; test: Increase in dopamine level in striatum of MPTP/probenecid-induced chronic C57/BL mouse Parkinson's disease model at 10 to 20 mg/kg dosed once daily for 7 weeks post 10 doses of MPTP/probenecid for 5 weeks measured after last MPTP/probenecid dose by HPLC analysis; format: functional, organism-based
Method in brief: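 Chronic model: 10 doses of MPTP·HCl (25 mg/kg s.c.) with probenecid (250 mg/kg i.p.) over 5 weeks. Rotarod-impaired mice then dosed with agent (5–20 mg/kg) or L-DOPA 20 mg/kg daily for 7 weeks. Striatum extracted in 0.6 N perchloric acid with phosphate/citrate/EDTA buffer; dopamine by HPLC, n = 8.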

[6] = test system: Mus musculus; test: Increase in dopamine levels in alpha-syn A53T transgenic B6C3H mouse striatum at 10 to 20 mg/kg dosed once daily for 12 consecutive weeks by HPLC analysis; format: functional, organism-based
Method in brief: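 α-syn A53T transgenic B6;C3H mice, dosed from 4 months of age once daily for 12 weeks with agent (5–20 mg/kg) or L-DOPA 20 mg/kg in 0.5% CMC-Na. Striatum sonicated in 0.6 N perchloric acid, phosphate/citrate/EDTA solution added, centrifuged; dopamine by HPLC, n = 8.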

[7] = test system: Mus musculus; test: Neuroprotective activity in alpha-syn A53T transgenic B6C3H mouse assessed as reversal of decline of TH-positive neuron levels in substantia nigra at 10 to 20 mg/kg dosed once daily for 12 consecutive weeks by 3,3'-diaminobenzidine staining based light microscopic analysis; format: functional, organism-based
Method in brief: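 Transgenic male B6;C3H A53T α-syn mice, starting at 4 months, were given drug once daily for 12 weeks in 0.5% CMC-Na. Fixed brains were sectioned at 40 µm on a freezing microtome. Substantia nigra coronal sections were immunostained for TH, visualized with DAB and peroxide, and positive neurons counted by light microscopy under blinding.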

[8] = test system: Mus musculus; test: In vivo inhibition of Src in MPTP/probenecid-induced chronic C57/BL mouse Parkinson's disease model assessed as effect on NOS1 expression level in midbrain at 5 to 20 mg/kg dosed once daily for 7 weeks post 10 doses of MPTP/probenecid for 5 weeks by iTRAQ-labelled 2D-LC/MS/MS analysis; format: functional, organism-based
[9] = test system: Mus musculus; test: Effect on GSK3beta protein expression level in midbrain of MPTP/probenecid-induced chronic C57/BL mouse Parkinson's disease model at 5 to 20 mg/kg dosed once daily for 7 weeks post 10 doses of MPTP/probenecid for 5 weeks by iTRAQ-labelled 2D-LC/MS/MS analysis; format: functional, organism-based
[10] = test system: Mus musculus; test: Effect on ARHGAP21 protein expression level in midbrain of MPTP/probenecid-induced chronic C57/BL mouse Parkinson's disease model at 5 to 20 mg/kg dosed once daily for 7 weeks post 10 doses of MPTP/probenecid for 5 weeks by iTRAQ-labelled 2D-LC/MS/MS analysis; format: functional, organism-based
[11] = test system: Mus musculus; test: Effect on Src protein expression level in midbrain of MPTP/probenecid-induced chronic C57/BL mouse Parkinson's disease model at 5 to 20 mg/kg dosed once daily for 7 weeks post 10 doses of MPTP/probenecid for 5 weeks by iTRAQ-labelled 2D-LC/MS/MS analysis; format: functional, organism-based
[12] = molecular target: Proto-oncogene tyrosine-protein kinase Src (Rattus norvegicus) (UniProt Q9WUD9); test: Inhibition of Src in Sprague-Dawley rat primary microglia cells assessed as suppression of LPS-stimulated PTEN phosphorylation at Tyr-240 residue at 10 uM preincubated for 1 hr followed by LPS challenge measured after 3 hrs by Western blot analysis
Method in brief: (§1)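 Primary microglia from 1-day-old Sprague-Dawley rat brains, grown to confluence 12–14 days, shaken off astroglia (>98% pure). Agent at 10 µM added 1 h before LPS 100 ng/mL. Phosphorylated Src, Akt and PTEN measured 3 h later by Western blot, n = 4.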

[13] = molecular target: Proto-oncogene tyrosine-protein kinase Src (Rattus norvegicus) (UniProt Q9WUD9); test: Inhibition of Src in Sprague-Dawley rat primary microglia cells assessed as suppression of LPS-stimulated Akt phosphorylation at Ser-473 residue at 10 uM preincubated for 1 hr followed by LPS challenge measured after 3 hrs by Western blot analysis; method in brief: as §1
[14] = test system: Mus musculus; test: Effect on GSK3beta protein expression level in midbrain of MPTP/probenecid-induced chronic C57/BL mouse Parkinson's disease model at 5 to 20 mg/kg dosed once daily for 7 weeks post 10 doses of MPTP/probenecid for 5 weeks by Western blot analysis; format: functional, organism-based
[15] = test system: Mus musculus; test: Effect on ARHGAP21 protein expression level in midbrain of MPTP/probenecid-induced chronic C57/BL mouse Parkinson's disease model at 5 to 20 mg/kg dosed once daily for 7 weeks post 10 doses of MPTP/probenecid for 5 weeks by Western blot analysis; format: functional, organism-based

COc1cc(OC)c(CN[C@@H](CO)C(=O)O)c(OC)c1
active: inhibition [1] | inhibition [2] | Activity [3] | Activity [4] | Activity [5] | Activity [6] | Activity [7] | inhibition [8] | Activity [9] | Activity [10] | Activity [11] | inhibition [12] | inhibition [13] | Activity [14] | Activity [15]
